Experimental data as given in ChEMBL document CHEMBL4376814, “Novel cyclin-dependent kinase 9 (CDK9) inhibitor with suppression of cancer stemness activity against non-small-cell lung cancer” (Eur J Med Chem, 2019).
Activity calls are given as the source filed them. The calls are words filed in the database; no cut-off is given here.

What was measured:
[1] = target: Dual specificity protein kinase CLK1 (Homo sapiens) (UniProt P49759); assay: Inhibition of recombinant human CLK1 (130 to end residues) at 1 uM using ERMRPRKRQGSVRRRV as substrate measured after 40 mins in presence of [gamma33P]ATP by scintillation counting method relative to control
[2] = target: Mitogen-activated protein kinase kinase kinase 2 (Homo sapiens) (UniProt Q9Y2U5); assay: Inhibition of full-length recombinant human MEKK2 at 1 uM using myelin basic protein as substrate measured after 40 mins in presence of [gamma33P]ATP by scintillation counting method relative to control
Summary of the method: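 Percent inhibition of kinase activity at a single compound concentration, measured by the outsourced Eurofins KinaseProfiler panel. Values are the mean of two independent experiments.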

[3] = target: LIM domain kinase 1 (Homo sapiens) (UniProt P53667); assay: Inhibition of recombinant human LIMK1 (285 to 638 residues) at 1 uM using cofilin as substrate measured after 40 mins in presence of [gamma33P]ATP by scintillation counting method relative to control
[4] = target: Calcium/calmodulin-dependent protein kinase type II subunit delta (Homo sapiens) (UniProt Q13557); assay: Inhibition of recombinant full-length human CaMK2delta at 1 uM using calmodulin as substrate measured after 40 mins in presence of [gamma33P]ATP by scintillation counting method relative to control
HepG2 = assay: Antiproliferative activity against human HepG2 cells assessed as inhibition of cell viability after 72 hrs by CCK-8 assay; format: functional, cell-based; conditions: HepG2, 72 h
Summary of the method: (§1)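 Cells kept at 37 °C, 5% CO2 in DMEM or RPMI-1640 with 10% FBS and 1% penicillin/streptomycin, then seeded at 3000 cells/well (adherent) or 10,000 cells/well (suspension). Exposed to a range of concentrations for 72 h. CCK-8 added for 1-4 h before reading A450. […] Three independent experiments.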

[5] = target: Mitogen-activated protein kinase 12 (Homo sapiens) (UniProt P53778); assay: Inhibition of recombinant full-length human SAPK3 at 1 uM using myelin basic protein as substrate measured after 40 mins in presence of [gamma33P]ATP by scintillation counting method relative to control
[6] = target: Vascular endothelial growth factor receptor 2 (Homo sapiens) (UniProt P35968); assay: Inhibition of recombinant human KDR (790 to end residues) at 1 uM using MBP as substrate measured after 40 mins in presence of [gamma33P]ATP by scintillation counting method relative to control
[7] = target: Cyclin-dependent kinase 9 (Homo sapiens) (UniProt P50750); conditions: 0.25 uM
A549 [8] = assay: Induction of cell cycle arrest in human A549 cells assessed as increase in accumulation of cells at G2/M phase at 1 uM after 24 hrs by propidium iodide/RNase staining based flow cytometric analysis; format: functional
Summary of the method: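 A549 and H1299 plated at 5×10^5 cells/mL in 6-well plates, treated after adherence for 24 h. Washed with PBS, fixed overnight in ice-cold 75% ethanol, stained with propidium iodide plus RNase A for 30 min at 37 °C, analysed by flow cytometry for phase distribution. Means ± SD, three independent experiments.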

[9] = target: Mitogen-activated protein kinase 10 (Homo sapiens) (UniProt P53779); assay: Inhibition of recombinant full-length human JNK3 at 1 uM using peptide as substrate measured after 40 mins in presence of [gamma33P]ATP by scintillation counting method relative to control
[10] = Toxicity in Balb/c mouse xenografted with human H1299 cells assessed as effect on body weight at 20 to 80 mg/kg, po administered for 21 days and measured daily […]; format: organism-based; conditions: in vivo, 504 h
[11] = target: Inhibitor of nuclear factor kappa-B kinase subunit epsilon (Homo sapiens) (UniProt Q14164); assay: Inhibition of recombinant full-length human IKKepsilon at 1 uM using casein as substrate measured after 40 mins in presence of [gamma33P]ATP by scintillation counting method relative to control
Homo sapiens = species on record: Homo sapiens; assay: Inhibition of recombinant full-length human pkb-alpha S478G mutant at 1 uM using GRPRTSSFAEGKK as substrate measured after 40 mins in presence of [gamma33P]ATP by scintillation counting method relative to control
A549 [12] = assay: Induction of apoptosis in human A549 cells assessed as viable cells at 0.5 uM after 48 hrs by AnnexinV-FITC/PI staining-based flow cytometric analysis (reference value: 88.8%); format: functional; conditions: A549, 48 h, read-out: Activity
[13] = target: Serine/threonine-protein kinase 26 (Homo sapiens) (UniProt Q9P289); assay: Inhibition of recombinant human MST4 (4 to 304 residues) at 1 uM using RLGRDKYKTLRQIRQ as substrate measured after 40 mins in presence of [gamma33P]ATP by scintillation counting method relative to control
[14] = target: Serine/threonine-protein kinase PRP4 homolog (Homo sapiens) (UniProt Q13523); assay: Inhibition of human PRP4 (663 to end residues) at 1 uM using casein as substrate measured after 120 mins in presence of [gamma33P]ATP by scintillation counting method relative to control
Summary of the method: (§2)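 Single-point inhibition at 1 µM was measured in the Eurofins KinaseProfiler panel. Values are the mean of two independent experiments.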

Jurkat = assay: Antiproliferative activity against human Jurkat cells assessed as inhibition of cell viability after 72 hrs by CCK-8 assay; format: functional, cell-based; summary of the method: as §1
[15] = target: Protein kinase C zeta type (Homo sapiens) (UniProt Q05513); assay: Inhibition of recombinant human PKCzeta (2 to end residues) at 1 uM using ERMRPRKRQGSVRRRV as substrate measured after 40 mins in presence of [gamma33P]ATP by scintillation counting method relative to control; summary of the method: as §2
[16] = target: Serine/threonine-protein kinase Nek2 (Homo sapiens) (UniProt P51955); assay: Inhibition of recombinant full-length human NEK2 at 1 uM using myelin basic protein as substrate measured after 40 mins in presence of [gamma33P]ATP by scintillation counting method relative to control
A549 [17] = assay: Inhibition of tumorsphere formation in human A549 cells after 2 weeks by microscopic analysis; format: functional, cell-based
NCI-H1299 = assay: Inhibition of tumorsphere formation in human H1299 cells after 2 weeks by microscopic analysis; format: functional, cell-based
[18] = target: Serine/threonine-protein kinase PLK3 (Homo sapiens) (UniProt Q9H4B4); assay: Inhibition of recombinant human Plk3 (19 to 301 residues) at 1 uM using casein as substrate measured after 40 mins in presence of [gamma33P]ATP by scintillation counting method relative to control; summary of the method: as §2
[19] = tested on: PI3-kinase p110-alpha/p85-alpha (Homo sapiens), P27986+P42336 [E542K]; assay: Inhibition of recombinant full-length human PI3K p110alpha/p85alpha E542K mutant at 1 uM using phosphatidylinositol-4, 5-bisphosphate as substrate measured after 40 mins by HTRF assay relative to control
HeLa = assay: Antiproliferative activity against human HeLa cells assessed as inhibition of cell viability after 72 hrs by CCK-8 assay; format: functional, cell-based; summary of the method: as §1

Mitogen-activated protein kinase 10 (Homo sapiens), sequence (P53779 whole entry): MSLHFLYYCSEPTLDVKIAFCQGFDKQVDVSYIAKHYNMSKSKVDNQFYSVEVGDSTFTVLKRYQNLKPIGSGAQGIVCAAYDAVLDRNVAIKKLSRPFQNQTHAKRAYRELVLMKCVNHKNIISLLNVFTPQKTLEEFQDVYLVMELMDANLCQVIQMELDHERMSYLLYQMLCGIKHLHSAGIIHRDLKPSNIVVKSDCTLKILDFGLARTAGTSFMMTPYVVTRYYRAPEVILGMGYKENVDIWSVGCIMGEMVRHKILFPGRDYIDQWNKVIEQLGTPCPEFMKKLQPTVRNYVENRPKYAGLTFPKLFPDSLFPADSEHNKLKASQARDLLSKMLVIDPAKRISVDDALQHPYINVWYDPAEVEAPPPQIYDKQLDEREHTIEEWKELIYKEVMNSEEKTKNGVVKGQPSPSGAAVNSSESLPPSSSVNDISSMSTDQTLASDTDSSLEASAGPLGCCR
Serine/threonine-protein kinase PLK3 (Homo sapiens), sequence (Q9H4B4 whole entry, looked up, the tested form may be a part): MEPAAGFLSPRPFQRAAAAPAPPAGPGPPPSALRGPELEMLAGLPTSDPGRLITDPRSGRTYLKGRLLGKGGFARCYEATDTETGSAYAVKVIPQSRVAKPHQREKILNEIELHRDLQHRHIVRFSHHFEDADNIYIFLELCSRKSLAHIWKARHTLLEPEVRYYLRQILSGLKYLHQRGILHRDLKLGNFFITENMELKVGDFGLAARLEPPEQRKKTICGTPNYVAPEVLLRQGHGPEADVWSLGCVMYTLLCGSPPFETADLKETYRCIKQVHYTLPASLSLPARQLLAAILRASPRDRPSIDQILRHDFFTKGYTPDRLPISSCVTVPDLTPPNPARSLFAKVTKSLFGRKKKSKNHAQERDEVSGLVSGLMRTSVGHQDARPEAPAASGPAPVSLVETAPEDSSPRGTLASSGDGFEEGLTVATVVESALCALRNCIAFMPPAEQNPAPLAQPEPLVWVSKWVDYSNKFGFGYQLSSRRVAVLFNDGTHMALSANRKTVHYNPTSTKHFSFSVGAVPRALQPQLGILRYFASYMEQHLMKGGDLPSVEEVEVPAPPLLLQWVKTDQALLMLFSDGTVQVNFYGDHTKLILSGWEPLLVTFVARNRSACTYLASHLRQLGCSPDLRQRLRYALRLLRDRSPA
Cyclin-dependent kinase 9 (Homo sapiens), sequence (P50750 whole entry): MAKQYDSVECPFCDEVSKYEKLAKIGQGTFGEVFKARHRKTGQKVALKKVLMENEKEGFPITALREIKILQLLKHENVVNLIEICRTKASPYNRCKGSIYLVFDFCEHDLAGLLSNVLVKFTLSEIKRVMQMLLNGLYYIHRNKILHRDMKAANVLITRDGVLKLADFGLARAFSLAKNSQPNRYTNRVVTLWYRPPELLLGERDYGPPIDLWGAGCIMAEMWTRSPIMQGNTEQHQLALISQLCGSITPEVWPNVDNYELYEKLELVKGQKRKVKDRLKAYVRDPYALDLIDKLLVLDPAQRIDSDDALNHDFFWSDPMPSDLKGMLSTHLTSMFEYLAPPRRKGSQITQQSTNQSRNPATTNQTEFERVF
Protein kinase C zeta type (Homo sapiens), sequence (Q05513 whole entry): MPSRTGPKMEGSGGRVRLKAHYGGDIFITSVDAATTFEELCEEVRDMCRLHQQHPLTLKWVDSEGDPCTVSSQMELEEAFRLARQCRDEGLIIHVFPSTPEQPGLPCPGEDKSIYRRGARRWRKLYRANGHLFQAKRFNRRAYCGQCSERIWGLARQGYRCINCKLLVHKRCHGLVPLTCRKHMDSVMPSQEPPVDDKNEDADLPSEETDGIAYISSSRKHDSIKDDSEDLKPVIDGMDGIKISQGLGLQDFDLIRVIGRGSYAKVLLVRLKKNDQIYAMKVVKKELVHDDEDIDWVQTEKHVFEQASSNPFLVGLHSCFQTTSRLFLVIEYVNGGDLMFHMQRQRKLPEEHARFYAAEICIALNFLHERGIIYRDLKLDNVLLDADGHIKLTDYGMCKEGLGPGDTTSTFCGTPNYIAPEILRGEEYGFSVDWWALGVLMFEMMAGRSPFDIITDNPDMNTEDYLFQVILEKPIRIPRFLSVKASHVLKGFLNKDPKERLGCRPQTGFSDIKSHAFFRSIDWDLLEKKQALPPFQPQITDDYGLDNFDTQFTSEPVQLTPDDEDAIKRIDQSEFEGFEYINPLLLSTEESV
Inhibitor of nuclear factor kappa-B kinase subunit epsilon (Homo sapiens), sequence (Q14164 whole entry): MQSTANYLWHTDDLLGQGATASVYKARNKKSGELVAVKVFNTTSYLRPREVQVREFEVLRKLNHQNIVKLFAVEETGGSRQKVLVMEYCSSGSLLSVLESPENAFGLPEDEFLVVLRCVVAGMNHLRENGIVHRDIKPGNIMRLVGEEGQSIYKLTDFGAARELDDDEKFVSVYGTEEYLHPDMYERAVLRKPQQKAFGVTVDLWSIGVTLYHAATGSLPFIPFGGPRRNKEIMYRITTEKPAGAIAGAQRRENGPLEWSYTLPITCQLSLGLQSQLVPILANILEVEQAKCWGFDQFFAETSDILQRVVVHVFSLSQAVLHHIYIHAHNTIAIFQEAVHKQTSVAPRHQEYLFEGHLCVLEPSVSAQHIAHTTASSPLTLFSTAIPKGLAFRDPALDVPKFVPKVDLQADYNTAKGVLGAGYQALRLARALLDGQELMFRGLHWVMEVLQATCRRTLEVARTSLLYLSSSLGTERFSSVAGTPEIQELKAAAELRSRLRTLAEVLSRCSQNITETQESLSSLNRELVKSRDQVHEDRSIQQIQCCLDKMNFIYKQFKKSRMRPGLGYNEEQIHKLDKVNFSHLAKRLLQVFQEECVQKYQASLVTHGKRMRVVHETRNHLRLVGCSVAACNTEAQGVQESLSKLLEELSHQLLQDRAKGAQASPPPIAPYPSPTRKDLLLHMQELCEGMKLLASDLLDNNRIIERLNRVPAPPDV
Mitogen-activated protein kinase kinase kinase 2 (Homo sapiens), sequence (Q9Y2U5 whole entry): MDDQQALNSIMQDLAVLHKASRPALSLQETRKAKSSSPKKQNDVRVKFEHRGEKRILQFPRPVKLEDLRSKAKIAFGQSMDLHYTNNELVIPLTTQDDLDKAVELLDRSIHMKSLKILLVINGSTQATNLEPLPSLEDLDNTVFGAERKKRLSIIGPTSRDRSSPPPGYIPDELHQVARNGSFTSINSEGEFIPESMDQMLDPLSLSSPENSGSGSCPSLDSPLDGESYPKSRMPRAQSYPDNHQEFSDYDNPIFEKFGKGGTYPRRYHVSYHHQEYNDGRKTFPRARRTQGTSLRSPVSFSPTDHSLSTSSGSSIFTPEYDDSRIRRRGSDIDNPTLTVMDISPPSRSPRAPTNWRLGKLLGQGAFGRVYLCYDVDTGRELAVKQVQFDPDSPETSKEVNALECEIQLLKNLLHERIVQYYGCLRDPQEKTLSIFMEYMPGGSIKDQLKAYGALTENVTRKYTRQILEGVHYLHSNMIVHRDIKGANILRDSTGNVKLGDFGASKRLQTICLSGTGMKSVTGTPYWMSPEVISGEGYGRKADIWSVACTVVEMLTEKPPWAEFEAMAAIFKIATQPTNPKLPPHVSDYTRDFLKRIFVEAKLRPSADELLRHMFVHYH
Dual specificity protein kinase CLK1 (Homo sapiens), sequence (P49759 whole entry, looked up): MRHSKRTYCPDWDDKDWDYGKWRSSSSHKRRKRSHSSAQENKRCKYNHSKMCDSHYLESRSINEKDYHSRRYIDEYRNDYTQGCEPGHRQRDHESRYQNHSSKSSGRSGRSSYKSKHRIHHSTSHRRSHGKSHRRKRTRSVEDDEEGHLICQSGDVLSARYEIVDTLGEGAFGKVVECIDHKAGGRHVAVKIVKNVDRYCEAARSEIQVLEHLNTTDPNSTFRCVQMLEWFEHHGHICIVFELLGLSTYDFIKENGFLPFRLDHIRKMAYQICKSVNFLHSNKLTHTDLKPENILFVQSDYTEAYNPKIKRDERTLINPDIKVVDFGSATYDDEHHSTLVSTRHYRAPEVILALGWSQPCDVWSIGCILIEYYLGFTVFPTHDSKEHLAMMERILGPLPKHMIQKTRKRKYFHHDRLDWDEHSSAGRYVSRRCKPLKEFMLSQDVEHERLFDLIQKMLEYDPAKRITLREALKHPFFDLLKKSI
Serine/threonine-protein kinase PRP4 homolog (Homo sapiens), sequence (Q13523 whole entry): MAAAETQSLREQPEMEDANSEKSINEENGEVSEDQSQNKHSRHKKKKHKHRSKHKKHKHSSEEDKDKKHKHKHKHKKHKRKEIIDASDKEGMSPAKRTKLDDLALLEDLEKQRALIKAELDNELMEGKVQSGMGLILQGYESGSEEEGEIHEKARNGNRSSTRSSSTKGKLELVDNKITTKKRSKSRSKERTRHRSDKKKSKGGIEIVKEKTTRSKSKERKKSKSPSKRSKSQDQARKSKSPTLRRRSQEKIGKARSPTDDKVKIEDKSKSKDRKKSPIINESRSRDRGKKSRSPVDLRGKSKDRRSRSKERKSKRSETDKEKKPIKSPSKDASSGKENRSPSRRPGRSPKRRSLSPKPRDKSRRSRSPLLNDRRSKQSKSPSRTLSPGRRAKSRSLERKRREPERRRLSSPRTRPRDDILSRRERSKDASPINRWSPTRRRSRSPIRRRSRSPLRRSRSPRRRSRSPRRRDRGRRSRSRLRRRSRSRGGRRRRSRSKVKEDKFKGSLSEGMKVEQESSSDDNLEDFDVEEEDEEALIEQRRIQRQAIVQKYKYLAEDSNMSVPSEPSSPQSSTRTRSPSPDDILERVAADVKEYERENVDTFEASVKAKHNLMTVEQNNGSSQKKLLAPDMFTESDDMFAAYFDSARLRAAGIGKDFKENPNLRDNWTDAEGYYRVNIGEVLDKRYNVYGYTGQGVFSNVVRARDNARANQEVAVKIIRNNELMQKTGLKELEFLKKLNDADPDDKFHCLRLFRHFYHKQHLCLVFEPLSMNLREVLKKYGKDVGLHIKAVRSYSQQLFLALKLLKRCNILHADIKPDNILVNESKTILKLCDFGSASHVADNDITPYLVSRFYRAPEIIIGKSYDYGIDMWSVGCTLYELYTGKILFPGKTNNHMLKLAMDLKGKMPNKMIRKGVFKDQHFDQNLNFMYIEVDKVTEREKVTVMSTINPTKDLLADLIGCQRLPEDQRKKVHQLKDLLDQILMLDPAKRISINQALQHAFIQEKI

CN(C)C(=O)c1cc2cnc(Nc3ccc(NC(=O)CCCCCCCN=C=S)cc3)nc2n1C1CCCC1
inhibition [1]: 14%
inhibition [2]: 27%
inhibition [3]: 71%
inhibition [4]: 36%
IC50 (HepG2): 3.86 µM
inhibition [5]: 4%
inhibition [6]: 56%
inhibition [7]: Active
Activity (A549 [8]): Active
inhibition [9]: 85%
Activity [10]: Non-Toxic
inhibition [11]: -4%
inhibition (Homo sapiens): 5%
viability at 0.5 µM (A549 [12]): 78.8%
inhibition [13]: 6%
inhibition [14]: 1%
IC50 (Jurkat): 3.43 µM
inhibition [15]: 1%
inhibition [16]: 13%
inhibition (A549 [17]): Dose-dependent effect
inhibition (NCI-H1299): Dose-dependent effect
inhibition [18]: 1%
inhibition [19]: 10%
IC50 (HeLa): 1.85 µM
